For assay [1], the target named is T1, Serine/threonine-protein kinase 17B (Homo sapiens) (UniProt O94768).
T1 sequence (whole entry): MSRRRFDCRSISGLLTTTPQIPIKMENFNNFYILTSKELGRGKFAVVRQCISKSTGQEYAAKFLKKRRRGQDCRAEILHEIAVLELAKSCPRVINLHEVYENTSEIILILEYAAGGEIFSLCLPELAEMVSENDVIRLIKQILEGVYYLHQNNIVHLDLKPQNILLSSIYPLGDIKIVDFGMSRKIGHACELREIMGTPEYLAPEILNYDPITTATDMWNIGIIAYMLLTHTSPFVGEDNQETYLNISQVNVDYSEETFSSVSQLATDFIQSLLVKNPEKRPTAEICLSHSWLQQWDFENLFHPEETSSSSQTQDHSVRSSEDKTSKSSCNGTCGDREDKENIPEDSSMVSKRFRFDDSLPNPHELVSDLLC
Put plainly: Inhibition of human recombinant DRAK2 at 40 nM in presence of ATP by radiometric assay relative to control.

Assay [2] deals with Ribosomal protein S6 kinase alpha-2 (Homo sapiens) (UniProt Q15349). Put plainly: Inhibition of human recombinant RSK3 at 40 nM in presence of ATP by radiometric assay relative to control.
Chain of Ribosomal protein S6 kinase alpha-2 (Homo sapiens) (Q15349 whole entry): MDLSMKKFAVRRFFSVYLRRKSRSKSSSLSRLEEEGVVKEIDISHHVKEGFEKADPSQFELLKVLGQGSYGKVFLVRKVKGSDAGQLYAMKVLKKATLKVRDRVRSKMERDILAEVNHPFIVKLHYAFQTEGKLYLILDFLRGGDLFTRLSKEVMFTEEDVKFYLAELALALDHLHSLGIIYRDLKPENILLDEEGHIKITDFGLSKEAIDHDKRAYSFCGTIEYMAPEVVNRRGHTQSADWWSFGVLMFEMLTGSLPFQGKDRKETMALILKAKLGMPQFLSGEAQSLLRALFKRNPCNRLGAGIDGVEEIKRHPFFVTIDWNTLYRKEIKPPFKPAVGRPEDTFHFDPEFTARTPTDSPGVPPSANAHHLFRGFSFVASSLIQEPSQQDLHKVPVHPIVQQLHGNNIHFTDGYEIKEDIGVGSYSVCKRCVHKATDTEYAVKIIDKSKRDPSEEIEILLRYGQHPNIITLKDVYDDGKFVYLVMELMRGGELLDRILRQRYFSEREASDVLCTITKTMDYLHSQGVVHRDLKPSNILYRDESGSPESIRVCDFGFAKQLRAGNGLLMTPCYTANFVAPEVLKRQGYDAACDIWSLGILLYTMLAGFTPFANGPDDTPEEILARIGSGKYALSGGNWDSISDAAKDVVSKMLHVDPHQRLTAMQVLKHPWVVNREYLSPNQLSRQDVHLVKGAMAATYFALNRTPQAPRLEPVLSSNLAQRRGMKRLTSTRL
Assay [3] has as its target Mitogen-activated protein kinase kinase kinase kinase 4 (Homo sapiens) (UniProt O95819). Put plainly: Inhibition of human recombinant HGK at 40 nM in presence of ATP by radiometric assay relative to control.
Assay [4] has as its target Ribosomal protein S6 kinase alpha-5 (Homo sapiens) (UniProt O75582). Put plainly: Inhibition of human recombinant MSK1 at 40 nM related to control ULK1.
For assay [5], the target named is T2, Serine/threonine-protein kinase TBK1 (Homo sapiens) (UniProt Q9UHD2).
T2 sequence (whole entry): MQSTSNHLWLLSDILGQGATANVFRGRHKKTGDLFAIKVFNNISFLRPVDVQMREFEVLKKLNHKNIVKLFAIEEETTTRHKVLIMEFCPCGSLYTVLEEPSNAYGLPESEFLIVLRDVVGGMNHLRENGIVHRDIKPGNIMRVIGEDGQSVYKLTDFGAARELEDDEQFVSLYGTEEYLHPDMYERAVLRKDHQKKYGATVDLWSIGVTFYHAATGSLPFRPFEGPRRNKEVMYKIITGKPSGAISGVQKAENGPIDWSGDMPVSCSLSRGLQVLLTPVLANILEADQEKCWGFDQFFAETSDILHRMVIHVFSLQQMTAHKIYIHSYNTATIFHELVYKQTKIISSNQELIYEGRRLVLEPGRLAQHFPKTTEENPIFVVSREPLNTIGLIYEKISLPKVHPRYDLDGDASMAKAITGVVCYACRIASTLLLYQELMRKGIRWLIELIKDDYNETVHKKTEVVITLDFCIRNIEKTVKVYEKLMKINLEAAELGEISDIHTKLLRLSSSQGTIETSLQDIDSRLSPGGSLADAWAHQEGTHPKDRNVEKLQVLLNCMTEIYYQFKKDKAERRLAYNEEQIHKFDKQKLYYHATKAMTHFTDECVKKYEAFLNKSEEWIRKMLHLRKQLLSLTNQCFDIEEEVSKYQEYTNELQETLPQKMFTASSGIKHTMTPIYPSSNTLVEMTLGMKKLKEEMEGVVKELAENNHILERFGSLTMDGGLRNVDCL
Put plainly: Inhibition of human recombinant TBK1 at 500 nM in presence of ATP by radiometric assay relative to control.

The target in assay [6] is T3, Serine/threonine-protein kinase A-Raf (Homo sapiens) (UniProt P10398).
T3 sequence (whole entry): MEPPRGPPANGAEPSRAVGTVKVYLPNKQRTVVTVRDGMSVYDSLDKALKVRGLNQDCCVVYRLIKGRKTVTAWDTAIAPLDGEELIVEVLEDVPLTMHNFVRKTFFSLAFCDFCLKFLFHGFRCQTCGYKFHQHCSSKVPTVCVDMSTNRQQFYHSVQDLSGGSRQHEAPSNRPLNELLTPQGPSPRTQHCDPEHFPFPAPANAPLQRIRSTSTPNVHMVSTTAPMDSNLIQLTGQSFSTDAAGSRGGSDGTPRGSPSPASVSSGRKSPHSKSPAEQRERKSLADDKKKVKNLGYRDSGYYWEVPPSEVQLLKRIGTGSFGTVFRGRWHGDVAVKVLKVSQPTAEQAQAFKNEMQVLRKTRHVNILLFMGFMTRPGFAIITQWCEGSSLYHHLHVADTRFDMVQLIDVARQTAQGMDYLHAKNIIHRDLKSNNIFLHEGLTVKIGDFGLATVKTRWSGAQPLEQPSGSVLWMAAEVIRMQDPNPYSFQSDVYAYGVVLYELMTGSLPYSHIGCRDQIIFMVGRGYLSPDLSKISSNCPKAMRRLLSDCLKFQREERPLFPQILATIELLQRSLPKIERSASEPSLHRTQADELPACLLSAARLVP
Nature of the assay: Inhibition of human recombinant ARAF at 500 nM related to control ULK1. The method in brief:
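Panel of 327 recombinant human kinases, each assayed in vitro by radiometric activity assay in duplicate at a single inhibitor concentration per compound, chosen with reference to its ULK1 inhibition. Activity remaining was expressed as percent of vehicle control, and percent inhibition was calculated as 100 minus percent activity remaining.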

In assay [7] the target is Serine/threonine-protein kinase PAK 1 (Homo sapiens) (UniProt Q13153). Put plainly: Inhibition of human recombinant PAK1 at 500 nM related to control ULK1.
Chain of Serine/threonine-protein kinase PAK 1 (Homo sapiens) (Q13153 whole entry, looked up): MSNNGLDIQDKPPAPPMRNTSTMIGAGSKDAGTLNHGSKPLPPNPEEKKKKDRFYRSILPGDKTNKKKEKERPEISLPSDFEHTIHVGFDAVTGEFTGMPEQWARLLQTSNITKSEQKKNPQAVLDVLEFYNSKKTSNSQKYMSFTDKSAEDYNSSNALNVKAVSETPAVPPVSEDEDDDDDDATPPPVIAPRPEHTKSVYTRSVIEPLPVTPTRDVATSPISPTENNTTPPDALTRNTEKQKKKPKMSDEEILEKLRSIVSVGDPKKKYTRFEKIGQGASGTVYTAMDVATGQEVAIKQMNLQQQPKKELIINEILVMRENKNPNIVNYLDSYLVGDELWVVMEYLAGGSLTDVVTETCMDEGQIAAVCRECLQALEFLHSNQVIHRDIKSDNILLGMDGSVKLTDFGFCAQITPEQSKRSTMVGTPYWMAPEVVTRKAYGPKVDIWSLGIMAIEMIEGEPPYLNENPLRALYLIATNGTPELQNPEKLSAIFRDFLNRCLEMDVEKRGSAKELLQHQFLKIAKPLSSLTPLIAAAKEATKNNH
Assay [8] concerns the target [Pyruvate dehydrogenase (acetyl-transferring)] kinase isozyme 4, mitochondrial (Homo sapiens) (UniProt Q16654). Put plainly: Inhibition of human recombinant PDHK4 at 500 nM in presence of ATP by radiometric assay relative to control.
The target of assay [9] is T4, Dual specificity mitogen-activated protein kinase kinase 6 (Homo sapiens) (UniProt P52564).
T4 sequence (whole entry): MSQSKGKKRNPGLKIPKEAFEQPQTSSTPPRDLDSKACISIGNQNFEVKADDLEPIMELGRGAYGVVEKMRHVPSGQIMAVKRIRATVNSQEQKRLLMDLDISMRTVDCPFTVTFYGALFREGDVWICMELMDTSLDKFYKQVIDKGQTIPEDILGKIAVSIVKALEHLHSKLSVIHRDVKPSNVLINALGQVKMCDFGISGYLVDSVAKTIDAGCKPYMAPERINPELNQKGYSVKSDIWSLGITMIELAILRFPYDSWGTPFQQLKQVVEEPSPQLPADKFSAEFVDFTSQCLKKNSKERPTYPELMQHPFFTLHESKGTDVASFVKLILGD
Nature of the assay: Inhibition of human recombinant MAP2K6 at 500 nM related to control ULK1.

The target in assay [10] is Receptor tyrosine-protein kinase erbB-2 (Homo sapiens) (UniProt P04626). Put plainly: Inhibition of human recombinant ErbB2 at 15 nM related to control ULK1.
The target of assay [11] is Hepatocyte growth factor receptor MET (Homo sapiens) (UniProt P08581). Nature of the assay: Inhibition of human recombinant MET at 15 nM in presence of ATP by radiometric assay relative to control.
Chain of Hepatocyte growth factor receptor MET (Homo sapiens) (P08581 whole entry, looked up): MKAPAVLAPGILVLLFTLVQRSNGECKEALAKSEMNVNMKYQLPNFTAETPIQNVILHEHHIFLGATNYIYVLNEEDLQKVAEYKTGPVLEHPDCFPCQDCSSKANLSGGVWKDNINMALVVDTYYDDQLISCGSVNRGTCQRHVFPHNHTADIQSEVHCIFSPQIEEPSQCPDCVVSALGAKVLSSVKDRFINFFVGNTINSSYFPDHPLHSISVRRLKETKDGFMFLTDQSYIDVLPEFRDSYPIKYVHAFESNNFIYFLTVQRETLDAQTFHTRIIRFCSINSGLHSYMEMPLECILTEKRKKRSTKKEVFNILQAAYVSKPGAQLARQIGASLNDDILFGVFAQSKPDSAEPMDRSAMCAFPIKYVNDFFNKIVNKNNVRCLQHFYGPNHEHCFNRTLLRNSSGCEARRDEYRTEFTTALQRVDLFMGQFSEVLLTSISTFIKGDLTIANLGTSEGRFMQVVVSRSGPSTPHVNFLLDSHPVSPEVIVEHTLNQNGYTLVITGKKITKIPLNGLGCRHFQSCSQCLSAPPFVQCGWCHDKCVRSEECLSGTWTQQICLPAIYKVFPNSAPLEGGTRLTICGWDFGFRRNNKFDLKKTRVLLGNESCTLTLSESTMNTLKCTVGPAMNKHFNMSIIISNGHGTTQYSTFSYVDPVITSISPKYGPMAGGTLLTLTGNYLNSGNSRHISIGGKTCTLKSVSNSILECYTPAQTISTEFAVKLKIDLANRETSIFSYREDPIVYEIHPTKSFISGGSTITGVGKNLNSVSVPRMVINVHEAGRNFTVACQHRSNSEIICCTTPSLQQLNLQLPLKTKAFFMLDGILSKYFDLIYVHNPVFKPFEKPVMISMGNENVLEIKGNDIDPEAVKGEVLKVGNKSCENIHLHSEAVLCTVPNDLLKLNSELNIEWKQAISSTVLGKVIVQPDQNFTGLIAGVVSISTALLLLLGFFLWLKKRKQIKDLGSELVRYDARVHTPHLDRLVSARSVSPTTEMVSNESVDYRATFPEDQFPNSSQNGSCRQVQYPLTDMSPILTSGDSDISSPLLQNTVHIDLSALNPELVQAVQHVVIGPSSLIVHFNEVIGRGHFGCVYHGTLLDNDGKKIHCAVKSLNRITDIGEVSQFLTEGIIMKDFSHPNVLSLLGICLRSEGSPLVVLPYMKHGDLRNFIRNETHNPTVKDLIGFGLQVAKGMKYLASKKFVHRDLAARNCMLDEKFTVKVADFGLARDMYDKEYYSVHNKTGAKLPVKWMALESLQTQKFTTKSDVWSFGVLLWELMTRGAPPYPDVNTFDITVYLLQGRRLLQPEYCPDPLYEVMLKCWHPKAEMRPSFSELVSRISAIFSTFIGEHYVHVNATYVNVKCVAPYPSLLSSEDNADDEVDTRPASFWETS
For assay [12], the target named is Serine/threonine-protein kinase ULK1 (Homo sapiens, UniProt O75385). Put plainly: Inhibition of human ULK1.
Chain of Serine/threonine-protein kinase ULK1 (O75385 whole entry): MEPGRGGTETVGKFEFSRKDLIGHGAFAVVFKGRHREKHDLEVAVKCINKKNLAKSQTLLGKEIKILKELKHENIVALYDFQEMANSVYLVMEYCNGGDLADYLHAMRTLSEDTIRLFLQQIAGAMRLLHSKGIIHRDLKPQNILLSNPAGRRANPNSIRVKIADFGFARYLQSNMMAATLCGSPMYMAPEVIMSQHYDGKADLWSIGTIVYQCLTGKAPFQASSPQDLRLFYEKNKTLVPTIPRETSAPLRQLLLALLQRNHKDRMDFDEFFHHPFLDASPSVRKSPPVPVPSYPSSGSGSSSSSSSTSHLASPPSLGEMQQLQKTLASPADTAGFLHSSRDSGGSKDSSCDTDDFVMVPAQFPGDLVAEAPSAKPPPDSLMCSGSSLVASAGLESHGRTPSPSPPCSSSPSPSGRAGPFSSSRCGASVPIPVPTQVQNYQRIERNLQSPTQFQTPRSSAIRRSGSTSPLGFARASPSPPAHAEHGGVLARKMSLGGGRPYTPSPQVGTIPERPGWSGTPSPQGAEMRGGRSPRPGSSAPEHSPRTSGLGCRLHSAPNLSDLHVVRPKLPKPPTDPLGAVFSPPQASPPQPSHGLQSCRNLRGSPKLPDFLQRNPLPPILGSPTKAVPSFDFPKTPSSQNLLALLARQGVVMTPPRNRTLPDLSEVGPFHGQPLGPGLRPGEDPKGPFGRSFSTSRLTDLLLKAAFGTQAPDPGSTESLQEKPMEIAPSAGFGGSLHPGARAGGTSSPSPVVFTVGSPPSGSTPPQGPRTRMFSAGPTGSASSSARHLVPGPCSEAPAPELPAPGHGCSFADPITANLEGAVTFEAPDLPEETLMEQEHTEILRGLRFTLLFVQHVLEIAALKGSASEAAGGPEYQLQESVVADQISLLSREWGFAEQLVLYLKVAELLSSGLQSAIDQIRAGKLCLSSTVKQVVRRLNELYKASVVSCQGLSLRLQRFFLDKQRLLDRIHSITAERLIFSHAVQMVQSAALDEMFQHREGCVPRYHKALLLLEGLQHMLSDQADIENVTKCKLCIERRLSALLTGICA

For orientation: inhibition means the change of the read-out against control, counted positive when it falls. In general, IC50 refers to the concentration at which inhibition is half-maximal. A higher IC50 goes with lower potency.

Chain of Ribosomal protein S6 kinase alpha-5 (Homo sapiens) (O75582 whole entry, looked up): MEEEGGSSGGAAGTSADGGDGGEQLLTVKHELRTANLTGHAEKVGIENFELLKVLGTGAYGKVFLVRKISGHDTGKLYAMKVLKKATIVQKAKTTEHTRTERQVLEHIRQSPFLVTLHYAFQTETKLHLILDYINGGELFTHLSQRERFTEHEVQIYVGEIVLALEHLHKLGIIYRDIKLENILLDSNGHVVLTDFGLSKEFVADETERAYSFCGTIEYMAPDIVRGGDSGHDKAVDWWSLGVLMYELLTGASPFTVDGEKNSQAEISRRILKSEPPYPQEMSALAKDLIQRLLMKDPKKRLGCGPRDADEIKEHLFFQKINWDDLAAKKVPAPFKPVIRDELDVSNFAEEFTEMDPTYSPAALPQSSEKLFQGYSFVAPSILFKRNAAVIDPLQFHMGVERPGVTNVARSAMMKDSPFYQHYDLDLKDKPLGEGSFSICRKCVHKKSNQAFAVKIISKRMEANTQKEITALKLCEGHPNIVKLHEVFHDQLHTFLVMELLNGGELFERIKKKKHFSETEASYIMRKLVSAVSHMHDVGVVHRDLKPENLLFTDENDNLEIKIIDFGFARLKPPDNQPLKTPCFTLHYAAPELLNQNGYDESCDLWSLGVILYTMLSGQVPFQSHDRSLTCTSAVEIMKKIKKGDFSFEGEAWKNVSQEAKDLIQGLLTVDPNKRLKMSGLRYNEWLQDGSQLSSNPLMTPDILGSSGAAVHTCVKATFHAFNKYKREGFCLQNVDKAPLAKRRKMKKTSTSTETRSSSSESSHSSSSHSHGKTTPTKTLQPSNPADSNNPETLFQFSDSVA
Chain of [Pyruvate dehydrogenase (acetyl-transferring)] kinase isozyme 4, mitochondrial (Homo sapiens) (Q16654 whole entry, looked up): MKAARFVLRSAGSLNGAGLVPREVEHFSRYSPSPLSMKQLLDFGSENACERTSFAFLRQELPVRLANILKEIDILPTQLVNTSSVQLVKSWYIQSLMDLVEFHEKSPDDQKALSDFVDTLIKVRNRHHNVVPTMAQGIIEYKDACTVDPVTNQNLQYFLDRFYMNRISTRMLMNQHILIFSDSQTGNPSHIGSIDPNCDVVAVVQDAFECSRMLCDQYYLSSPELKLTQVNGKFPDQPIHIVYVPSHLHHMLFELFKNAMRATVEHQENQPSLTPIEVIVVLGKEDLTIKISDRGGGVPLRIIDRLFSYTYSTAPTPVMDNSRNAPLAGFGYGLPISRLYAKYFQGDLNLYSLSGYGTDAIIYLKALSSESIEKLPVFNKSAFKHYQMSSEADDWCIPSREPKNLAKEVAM

Take `O=C(N[C@@H](C1CC1)C(F)(F)F)c1cc(-c2cnn3cc(-c4ccc(F)cc4)cnc23)cs1`: the results for the inhibition in [1], in assay [2] and in assay [3] were 39%, 0% and 0%, respectively. Besides, in [4], the fold change (FC) came to 0.

Turning to `CNC(=O)c1ccccc1Oc1nc(Nc2cc(OC)c(OC)c(OC)c2)ncc1Br`, the inhibition was determined as 0% in assay [5] and 5% in [8]. Moreover, the fold change (FC) in assay [6] turned out to be 0; in assay [7], 0.27; in assay [9] it was 0.07.

Consider `CC(C)[C@H](NC(=O)c1cc(-c2cnn3cc(-c4ccc(OCCN5CCCCC5)cc4)cnc23)cs1)C(F)(F)F`, for which the fold change (FC) in [10] worked out at 0. Also, the inhibition in assay [11] is 0%. Moreover, in assay [12], the IC50 stood at 1.6 nM.

The record behind these values is ChEMBL document CHEMBL5653631, “A Potent and Selective ULK1 Inhibitor Suppresses Autophagy and Sensitizes Cancer Cells to Nutrient Stress” (iScience, 2018).
